# Laboratory results published in ChEMBL document CHEMBL1139875, “Discovery of 4-aminobutyric acid derivatives possessing anticonvulsant and antinociceptive activities: a hybrid pharmacophore approach” (2007).
# Activity calls are given as the source filed them. The calls are words filed in the database; no cut-off is given here.
# Key:
# Rattus norvegicus [1] = experiment: Antihyperalgesic effects in Sprague-Dawley rat SNL model assessed as duration of paw withdrawal at 100 mg/kg, ip after 2.5 hrs, ip; assay type: functional; conditions: route intraperitoneal
# In short: (§1)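 L5 SNL rats (n = 4), dosed 100 mg/kg i.p. (vehicle 30% v/v PEG 400 in water). Pin-prick to midplantar ipsilateral left hindpaw; withdrawal duration, mean of three responses; ≥2 s defined abnormal. Mean ± SEM; one-way ANOVA with Bonferroni versus predrug.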
# Rattus norvegicus [2] = experiment: Effect on spontaneous pain in Sprague-Dawley rat CCI model assessed as duration of paw withdrawal at 100 mg/kg, ip after 1.5 hrs; assay type: functional; conditions: route intraperitoneal
# In short: (§2)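 Unilateral CCI of sciatic nerve (Bennett and Xie) in Sprague-Dawley rats under i.p. pentobarbital sodium (65 mg/kg). Spontaneous pain is scored over 5 min after 10 min acclimatization, as cumulative time the ipsilateral paw is held off the floor. Paw lifts from locomotion or repositioning are excluded. Drug is given at 100 mg/kg i.p. with 30% v/v PEG 400 vehicle. Mean ± SEM, n = 4, compared with predrug by ANOVA/Bonferroni.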
# Rattus norvegicus [3] = experiment: Antihyperalgesic effects in Sprague-Dawley rat SNL model assessed as duration of paw withdrawal at 100 mg/kg, ip after 1.5 hrs, ip; assay type: functional; conditions: route intraperitoneal; in short: as §1
# Rattus norvegicus [4] = experiment: Anti-dynamic allodynia effect in Sprague-Dawley rat SNL model assessed as latency to paw withdrawal 100 mg/kg, ip after 2 hrs; assay type: functional; conditions: route intraperitoneal
# In short: (§3)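 Left L5 spinal nerve ligation rats, tested preoperatively and 9 days postoperatively, then given 100 mg/kg i.p. (vehicle 30% v/v PEG 400 in water). After 10 min acclimatization, plantar surface of affected paw stroked mildly with a cotton-bud; paw lift response recorded. n = 4; retested 0.5-2.5 h post-dose.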
# Rattus norvegicus [5] = species: Rattus norvegicus; experiment: Anti-dynamic allodynic effect in Sprague-Dawley rat CCI model assessed as latency to paw withdrawal after 1 hr; assay type: functional
# In short: (§4)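 Rats with sciatic nerve chronic constriction injury (pentobarbital 65 mg/kg i.p. anaesthesia), baseline and day 9 testing, then drug per randomization table. After 10 min acclimatization, affected plantar surface stroked mildly with a cotton-bud; paw lift recorded. n = 4; retested 0.5-2.5 h post-dose.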
# Rattus norvegicus [6] = experiment: Anti-cold allodynia effect in Sprague-Dawley rat SNL model assessed as duration of paw withdrawal 100 mg/kg, ip after 2.5 hrs; assay type: functional; conditions: route intraperitoneal
# In short: (§5)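 Left L5 spinal nerve ligation under pentobarbital (65 mg/kg i.p.). Allodynic rats dosed i.p. 100 mg/kg, vehicle 30% v/v PEG 400 in water. Acetone (100-200 µL) misted onto midplantar affected paw after 10 min acclimatization; paw withdrawal duration, mean of three samples at least 3 min apart; n = 4 rats.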
# Mus musculus [7] = experiment: Anticonvulsant activity in Swiss Albino mouse at 300 mg/kg, ip after 4 hrs by MES test; assay type: functional, organism-based; set-up: dose 300 mg/kg
# In short: (§6)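 Mice (Swiss, 20-25 g) given i.p. doses of 30, 100 and 300 mg/kg under ADD program protocols, three per group, examined at 0.5 and 4 h in MES, scPTZ, scSTY or scPIC seizure tests. Value is the minimum dose protecting half or more of the mice.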
# Rattus norvegicus [8] = species: Rattus norvegicus; experiment: Anti-dynamic allodynic effect in Sprague-Dawley rat CCI model assessed as latency to paw withdrawal after 2 hr; assay type: functional; in short: as §4
# Rattus norvegicus [9] = experiment: Antihyperalgesic effects in Sprague-Dawley rat SNL model assessed as duration of paw withdrawal at 100 mg/kg, ip after 0.5 hr, ip; assay type: functional; conditions: route intraperitoneal; in short: as §1
# Mus musculus [10] = experiment: Neurotoxicity in Swiss Albino mouse at 300 mg/kg, ip after 0.5 hr by rotarod test; assay type: functional, organism-based; set-up: dose 300 mg/kg
# In short: (§7)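 Swiss mice (20-25 g) are trained on an accelerating rotorod (10 rpm, 3.2 cm rod), then injected i.p. at 30, 100 or 300 mg/kg, with three per group. Neurotoxicity means failure to keep equilibrium for at least 1 min in each of three trials, checked at 0.5 and 4 h. The value reported is the minimum dose affecting half or more of the mice.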
# Rattus norvegicus [11] = experiment: Effect on spontaneous pain in Sprague-Dawley rat CCI model assessed as duration of paw withdrawal at 100 mg/kg, ip after 2 hrs; assay type: functional; conditions: route intraperitoneal; in short: as §2
# Rattus norvegicus [12] = experiment: Antihyperalgesic effects in Sprague-Dawley rat SNL model assessed as duration of paw withdrawal at 100 mg/kg, ip after 1 hr, ip; assay type: functional; conditions: route intraperitoneal; in short: as §1
# Mus musculus [13] = experiment: Analgesic activity in Swiss Albino mouse assessed as number of acetic acid-induced writhing per 30 min after 100 mg/kg, ip; assay type: functional; conditions: route intraperitoneal
# In short: (§8)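 Mice in groups of six dosed i.p. at 100 mg/kg, controls receiving 30% v/v PEG 400 in water. Writhing induced by i.p. 0.1 mL of 3% v/v acetic acid 1 h after drug. Writhes (abdominal stretch with at least one hind limb extended) counted over 30 min; % inhibition calculated. Mean ± SEM, Student's t test.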
# Mus musculus [14] = experiment: Anticonvulsant activity in Swiss Albino mouse at 300 mg/kg, ip after 4 hrs by scPIC test; assay type: functional, organism-based; set-up: dose 300 mg/kg; in short: as §6
# Mus musculus [15] = experiment: Anticonvulsant activity in Swiss Albino mouse at 300 mg/kg, ip after 0.5 hr by scPIC test; assay type: functional, organism-based; set-up: dose 300 mg/kg; in short: as §6
# Rattus norvegicus [16] = experiment: Antihyperalgesic effects in Sprague-Dawley rat SNL model assessed as duration of paw withdrawal at 100 mg/kg, ip after 2 hrs, ip; assay type: functional; conditions: route intraperitoneal; in short: as §1
# Rattus norvegicus [17] = experiment: Anti-cold allodynia effect in Sprague-Dawley rat SNL model assessed as duration of paw withdrawal 100 mg/kg, ip after 2 hrs; assay type: functional; conditions: route intraperitoneal; in short: as §5
# Rattus norvegicus [18] = experiment: Anti-dynamic allodynia effect in Sprague-Dawley rat SNL model assessed as latency to paw withdrawal 100 mg/kg, ip after 2.5 hrs; assay type: functional; conditions: route intraperitoneal; in short: as §3
# Rattus norvegicus [19] = experiment: Effect on spontaneous pain in Sprague-Dawley rat CCI model assessed as duration of paw withdrawal at 100 mg/kg, ip after 0.5 hr; assay type: functional; conditions: route intraperitoneal
# In short: (§9)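 CCI rats (n = 4) dosed 100 mg/kg i.p. (vehicle 30% v/v PEG 400 in water). After 10 min acclimatization in a cage 5 cm above ground, cumulative time the ipsilateral paw was held off the floor over 5 min recorded, excluding locomotion lifts. Mean ± SEM; ANOVA/Bonferroni versus predrug.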
# Rattus norvegicus [20] = experiment: Anti-cold allodynia effect in Sprague-Dawley rat SNL model assessed as duration of paw withdrawal 100 mg/kg, ip after 1 hrs; assay type: functional; conditions: route intraperitoneal; in short: as §5
# Rattus norvegicus [21] = experiment: Effect on spontaneous pain in Sprague-Dawley rat CCI model assessed as duration of paw withdrawal at 100 mg/kg, ip after 2.5 hrs; assay type: functional; conditions: route intraperitoneal; in short: as §2
# Rattus norvegicus [22] = experiment: Anti-cold allodynia effect in Sprague-Dawley rat SNL model assessed as duration of paw withdrawal 100 mg/kg, ip after 0.5 hr; assay type: functional; conditions: route intraperitoneal; in short: as §5
# Rattus norvegicus [23] = species: Rattus norvegicus; experiment: Anti-dynamic allodynic effect in Sprague-Dawley rat CCI model assessed as latency to paw withdrawal after 2.5 hr; assay type: functional; in short: as §4
# Rattus norvegicus [24] = experiment: Anti-dynamic allodynia effect in Sprague-Dawley rat SNL model assessed as latency to paw withdrawal 100 mg/kg, ip after 1 hr; assay type: functional; conditions: route intraperitoneal; in short: as §3
# Rattus norvegicus [25] = experiment: Effect on spontaneous pain in Sprague-Dawley rat CCI model assessed as duration of paw withdrawal at 100 mg/kg, ip after 1 hr; assay type: functional; conditions: route intraperitoneal; in short: as §9
# Mus musculus [26] = experiment: Anticonvulsant activity in Swiss Albino mouse at 100 mg/kg, ip after 0.5 hr by scSTY test; assay type: functional, organism-based; set-up: dose 100 mg/kg; in short: as §6
# Rattus norvegicus [27] = species: Rattus norvegicus; experiment: Anti-dynamic allodynic effect in Sprague-Dawley rat CCI model assessed as latency to paw withdrawal after 0.5 hr; assay type: functional; in short: as §4
# Mus musculus [28] = experiment: Anticonvulsant activity in Swiss Albino mouse at 300 mg/kg, ip after 0.5 hr by MES test; assay type: functional, organism-based; set-up: dose 300 mg/kg; in short: as §6
# Mus musculus [29] = experiment: Analgesic activity in Swiss Albino mouse assessed as inhibition of acetic acid-induced writhing responses at 100 mg/kg, ip; assay type: functional; conditions: route intraperitoneal; in short: as §8
# Rattus norvegicus [30] = experiment: Anti-dynamic allodynia effect in Sprague-Dawley rat SNL model assessed as latency to paw withdrawal 100 mg/kg, ip after 1.5 hrs; assay type: functional; conditions: route intraperitoneal; in short: as §3
# Mus musculus [31] = experiment: Anticonvulsant activity in Swiss Albino mouse at 300 mg/kg, ip after 0.5 hr by scPTZ test; assay type: functional, organism-based; set-up: dose 300 mg/kg; in short: as §6
# Rattus norvegicus [32] = species: Rattus norvegicus; experiment: Anti-dynamic allodynic effect in Sprague-Dawley rat CCI model assessed as latency to paw withdrawal after 1.5 hr; assay type: functional; in short: as §4
# Rattus norvegicus [33] = experiment: Anti-cold allodynia effect in Sprague-Dawley rat SNL model assessed as duration of paw withdrawal 100 mg/kg, ip after 1.5 hrs; assay type: functional; conditions: route intraperitoneal; in short: as §5
# Rattus norvegicus [34] = experiment: Anti-dynamic allodynia effect in Sprague-Dawley rat SNL model assessed as latency to paw withdrawal 100 mg/kg, ip after 0.5 hr; assay type: functional; conditions: route intraperitoneal; in short: as §3
# Mus musculus [35] = experiment: Anticonvulsant activity in Swiss Albino mouse at 300 mg/kg, ip after 4 hrs by scSTY test; assay type: functional, organism-based; set-up: dose 300 mg/kg; in short: as §6
# Mus musculus [36] = experiment: Neurotoxicity in Swiss Albino mouse at 300 mg/kg, ip after 4 hrs by rotarod test; assay type: functional, organism-based; set-up: dose 300 mg/kg; in short: as §7
smiles,measurement,setting,value
C/C(=N\NC(=O)NCCCC(=O)O)c1ccccc1,Activity,Rattus norvegicus [1],17.3 s
same,Activity,Rattus norvegicus [2],18.3 s
same,Activity,Rattus norvegicus [3],18.7 s
same,Activity,Rattus norvegicus [4],12.2 s
same,Activity,Rattus norvegicus [5],10.2 s
same,Activity,Rattus norvegicus [6],4.8 s
same,Activity,Mus musculus [7],inactive
same,Activity,Rattus norvegicus [8],12.1 s
same,Activity,Rattus norvegicus [9],23.2 s
same,Activity,Mus musculus [10],inactive
same,Activity,Rattus norvegicus [11],12.9 s
same,Activity,Rattus norvegicus [12],27.6 s
same,Activity,Mus musculus [13],33.7
same,Activity,Mus musculus [14],Active
same,Activity,Mus musculus [15],Active
same,Activity,Rattus norvegicus [16],16.7 s
same,Activity,Rattus norvegicus [17],10.9 s
same,Activity,Rattus norvegicus [18],11.88 s
same,Activity,Rattus norvegicus [19],13.2 s
same,Activity,Rattus norvegicus [20],12.8 s
same,Activity,Rattus norvegicus [21],10.6 s
same,Activity,Rattus norvegicus [22],17.9 s
same,Activity,Rattus norvegicus [23],14.5 s
same,Activity,Rattus norvegicus [24],7.2 s
same,Activity,Rattus norvegicus [25],18.8 s
same,Activity,Mus musculus [26],Active
same,Activity,Rattus norvegicus [27],14.8 s
same,Activity,Mus musculus [28],inactive
same,inhibition in vivo at 100 mg/kg,Mus musculus [29],82%
same,Activity,Rattus norvegicus [30],9.2 s
same,Activity,Mus musculus [31],inactive
same,Activity,Rattus norvegicus [32],13.3 s
same,Activity,Rattus norvegicus [33],11.7 s
same,Activity,Rattus norvegicus [34],8.7 s
same,Activity,Mus musculus [35],Active
same,Activity,Mus musculus [36],inactive
